SR-BI HDL uptake = blocks mouse SR-BI lipid uptake from DiI-HDL | ldlA[mSR-BI] CHO cells, DiI-HDL uptake fluorescence, 3 h | inhibition, % at 12.5 µM | 0.96% of 320,000 active;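 active = mean replicate inhibition of at least 70% and a set share of replicates each scoring 70 or more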;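 note: 0% = median of neutral control wells and 100% = median of positive control wells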
Target sequence (Q61009 whole entry, looked up): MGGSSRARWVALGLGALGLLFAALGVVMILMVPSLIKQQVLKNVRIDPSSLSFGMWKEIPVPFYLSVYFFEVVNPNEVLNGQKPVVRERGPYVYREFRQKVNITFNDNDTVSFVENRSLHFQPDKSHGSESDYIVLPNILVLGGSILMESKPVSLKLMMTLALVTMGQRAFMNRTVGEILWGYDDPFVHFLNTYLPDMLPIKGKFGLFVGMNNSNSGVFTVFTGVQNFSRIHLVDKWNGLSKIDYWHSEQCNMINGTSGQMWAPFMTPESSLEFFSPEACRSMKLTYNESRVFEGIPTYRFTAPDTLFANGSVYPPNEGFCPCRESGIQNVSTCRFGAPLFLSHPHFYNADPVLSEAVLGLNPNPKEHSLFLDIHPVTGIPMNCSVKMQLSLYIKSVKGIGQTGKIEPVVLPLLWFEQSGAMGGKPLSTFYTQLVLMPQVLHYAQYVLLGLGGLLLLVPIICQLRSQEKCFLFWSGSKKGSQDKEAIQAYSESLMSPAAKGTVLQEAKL
SR-BI DiI-HDL act = enhances SR-BI lipid uptake from DiI-HDL; CHO ldlA[mSR-BI] cells, DiI-HDL uptake fluorescence, 3 h; 100 = double the neutral-control signal; AID 504775; activation, % at 12.5 µM; 0.096% of 320,000 active;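 active = mean replicate activation of at least 60% and every replicate at or above 60%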;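 note: 0% = median plate neutral-control signal and 100% = twice that signal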
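System: LDL receptor-deficient CHO ldlA cells overexpressing murine SR-BI | Timing: 3 h uptake period with compound, 37 °C | Medium: HEPES-buffered (25 mM, pH 7.4) F12 plus 0.5% BSA | Dosing: Single-point compound dose | Signal: Bottom-read fluorescence, 550/595 nm | Read-out: Retained DiI signal reflecting DiI-HDL uptake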
dFosB act = activators of mouse delta FosB homodimer | activation, % at 25 µM | AID 493131 | P13346 | purified delta FosB, TAMRA-CDK5 oligo fluorescence polarization; percent of positive-control signal above neutral wells | 0.99% of 340,000 active;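 active = mean activation above about 17%, with every replicate also reaching it, limit read from the data, passing the limit was not always enough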
NSD2 HMT inh = inhibitors of human histone methyltransferase NSD2 | NSD2 peptide methylation, AlphaScreen, 120 min | inhibition, % at 12.5 µM | 0.54% of 310,000 active | AID 743445
DYRK1A inh = blocks rat Dyrk1A kinase activity | ADP-Glo luminescence, NFATc1 peptide | inhibition, % at 12.5 µM | 0.43% of 310,000 active;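 note: plate controls were vehicle with enzyme for no effect and no enzyme for full effect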
CDK5 inh = inhibitors of human CDK5/p35 kinase. Q00535+Q15078. Recombinant CDK5/p35, ADP-Glo luminescence, 60 min. inhibition, % at 10 µM. 0.01% of 330,000 active. AID 488839;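 active = highest replicate inhibition of at least 50% and at least 75% of replicates reaching 50%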;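 note: plate controls were DMSO neutral control for no effect and GW8510 at 10 µM for full effect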
Alpha artifact = AlphaScreen assay artifact in NSD2 counter-screen. shares compounds with NSD2 HMT inh. AlphaScreen artifact counterscreen, preloaded methylated H4 peptide. AC35, µM (doses to about 10 µM), inactives show at the highest dose activity change, negative = signal loss. 9.4% of 1,500 active. AID 1053174; call rule not given here
* = called active by the depositor. This is a sample that favours compounds with a hit; in the whole collection about 2.5% have one here. Cut-off read from the data, not from the text of the source, unless noted: active = inhibition above about 50%; inactive = the rest.

Screening Cc1[nH][nH]c(=O)c1C(c1c(C)[nH][nH]c1=O)c1cn(Cc2ccccc2Cl)c2ccccc12 returned SR-BI HDL uptake 17, SR-BI DiI-HDL act -17, dFosB act -9, NSD2 HMT inh 115*, DYRK1A inh -3, CDK5 inh 0 and Alpha artifact -22%.
Screening CC(=O)Nc1ccc(S(=O)(=O)NCCSCc2c(Cl)cccc2Cl)cc1 returned SR-BI HDL uptake 10, SR-BI DiI-HDL act -10, dFosB act -13, NSD2 HMT inh 123*, DYRK1A inh -4, CDK5 inh -3 and Alpha artifact -4%.
`CCN1C(=O)/C(=C\C=C\c2ccccc2[N+](=O)[O-])SC1=S` gave SR-BI HDL uptake 30, SR-BI DiI-HDL act -30, dFosB act 3, NSD2 HMT inh 3, DYRK1A inh -4 and CDK5 inh -3.
CC(=O)c1ccc(NC(=S)NCCc2cccc(Cl)c2)cc1 was read as SR-BI HDL uptake 7, SR-BI DiI-HDL act -7, dFosB act -5, NSD2 HMT inh 53*, DYRK1A inh 5, CDK5 inh -1 and Alpha artifact -2%.
COc1ccccc1/C=C/C(=O)N1CCc2cc(OC)c(OC)cc2C1C (stereo unspecified) was read as SR-BI HDL uptake 5, SR-BI DiI-HDL act -5, dFosB act inconclusive, NSD2 HMT inh 1, DYRK1A inh 0 and CDK5 inh 1.
COc1cc(OC)cc(C(=O)NCCNc2nc3cc(C)cc(C)c3cc2C#N)c1 was read as SR-BI HDL uptake 53, SR-BI DiI-HDL act -53, dFosB act -22, NSD2 HMT inh -1, DYRK1A inh 1 and CDK5 inh 1.
For CC(=O)Nc1cccc(-c2csc(Nc3ncccn3)n2)c1 the results were NSD2 HMT inh -5.
COc1cccc(C(C(=O)NC2CCCC2)N(C(=O)c2csnn2)C2CC2)c1 (stereo unspecified) was read as SR-BI HDL uptake -4, SR-BI DiI-HDL act 4, dFosB act 3, NSD2 HMT inh 99*, DYRK1A inh -1, CDK5 inh 3 and Alpha artifact -2%.
Screening CCN(CC)CCCNc1cc(C)nc2cc(-c3cccs3)nn12 returned SR-BI HDL uptake -7, SR-BI DiI-HDL act 7, dFosB act 4, NSD2 HMT inh 62*, DYRK1A inh 1, CDK5 inh -1 and Alpha artifact 1%.
Screening N=C1C(c2nc(-c3ccc(F)cc3)cs2)=C(O)CN1Cc1ccc(Cl)cc1 returned SR-BI HDL uptake 52, SR-BI DiI-HDL act -52, dFosB act 0, NSD2 HMT inh 128*, DYRK1A inh 5, CDK5 inh -6 and Alpha artifact 0%.
Screening O=C(Cn1nc(-c2ccccc2)ccc1=O)Nc1ccc(N2CCN(C(=O)c3ccccc3)CC2)cc1 returned SR-BI HDL uptake 11, SR-BI DiI-HDL act -11, dFosB act 3, NSD2 HMT inh 1, DYRK1A inh 4 and CDK5 inh 0.
Screening C[C@H]1[C@@H](NC(=O)/C=C/c2ccccc2)CC[C@@]23CCCN2C(=O)CCC[C@@H]13 returned NSD2 HMT inh -4.
`CC1=C[C@]2(CN(CC3CC3)C3=N[C@H](c4ccccc4)CC(=O)N32)n2c(=O)n(-c3ccccc3)c(=O)n2C1` gave NSD2 HMT inh -1.
`C/C(=N\NC(=O)CNC(=O)c1cccs1)c1ccc(Cl)c(Cl)c1` gave SR-BI HDL uptake 2, SR-BI DiI-HDL act -2, dFosB act -6, NSD2 HMT inh -3, DYRK1A inh 6 and CDK5 inh -3.
Screening O=C(Cn1cnc2c(cnn2-c2ccccc2)c1=O)OCc1ccccc1 returned SR-BI HDL uptake -11, SR-BI DiI-HDL act 11, dFosB act 6, NSD2 HMT inh 95*, DYRK1A inh 2, CDK5 inh 0 and Alpha artifact 5%.
For CCOc1cccc(=O)c2c(C)n(-c3ccc(C(=O)O)cc3)c(C)c12 the results were SR-BI HDL uptake -9, SR-BI DiI-HDL act 9, dFosB act -5, NSD2 HMT inh 93*, CDK5 inh -1 and Alpha artifact -5%.
For Cc1cccc(Nc2nc(N)c([N+](=O)[O-])c(NCCO)n2)c1 the results were SR-BI HDL uptake -7, SR-BI DiI-HDL act 7, dFosB act 0, NSD2 HMT inh 3 and CDK5 inh 18.
`CC(=O)Oc1cccc2c1C(=O)C1CC=CC(OC(C)=O)C1C2=O` (stereo unspecified) gave SR-BI HDL uptake 7, SR-BI DiI-HDL act -7, dFosB act -5, NSD2 HMT inh 69*, DYRK1A inh 46, CDK5 inh -1 and Alpha artifact 8µM*.
`CN(C)c1cccc2c(S(=O)(=O)NCC3CCN(C(=O)C(=O)c4cc5ccccc5o4)CC3)cccc12` gave NSD2 HMT inh -1.
COc1ccc(S(=O)(=O)N(C)CC(=O)NCCN2CCOCC2)cc1Cl was read as SR-BI HDL uptake -8, SR-BI DiI-HDL act 8, dFosB act -3, NSD2 HMT inh 87*, DYRK1A inh -3, CDK5 inh 0 and Alpha artifact 0%.
Screening Cc1c(C(=O)Nc2nccs2)oc2c(Cl)cccc12 returned SR-BI HDL uptake 29, SR-BI DiI-HDL act -29, dFosB act -8, NSD2 HMT inh -1, DYRK1A inh 4 and CDK5 inh -1.
`CC1CCCC(NC(=O)COC(=O)c2c[nH]c(=O)[nH]c2=O)C1C` (stereo unspecified) gave SR-BI HDL uptake -18, SR-BI DiI-HDL act 18, dFosB act -2, NSD2 HMT inh 78*, DYRK1A inh 8, CDK5 inh -5 and Alpha artifact -6%.
`COc1ccccc1OCC(=O)Nc1ccccc1C(=O)N1CCCC1` gave dFosB act 4, NSD2 HMT inh 80*, DYRK1A inh 9, CDK5 inh -5 and Alpha artifact -3%.
CC(C)c1ccc(S(=O)(=O)N2CCN(CC(=O)Nc3ccc(Cl)cc3F)CC2)cc1 was read as SR-BI HDL uptake 22, SR-BI DiI-HDL act -22, dFosB act -8, NSD2 HMT inh 120*, CDK5 inh -3 and Alpha artifact -5%.
For O=C(Cc1ccccc1)NCC1COc2ccccc2O1 (stereo unspecified) the results were SR-BI HDL uptake -24, SR-BI DiI-HDL act 24, dFosB act 5, NSD2 HMT inh 0, DYRK1A inh 0 and CDK5 inh 0.
`O=C1CCCN1C(=O)CSc1nnnn1-c1ccccc1` gave SR-BI HDL uptake -18, SR-BI DiI-HDL act 18, dFosB act -3, NSD2 HMT inh 2, DYRK1A inh 1 and CDK5 inh 0.
CNCCC1Sc2ccccc2Oc2ccccc21 (stereo unspecified) was read as SR-BI HDL uptake -5, SR-BI DiI-HDL act 5, dFosB act -12, NSD2 HMT inh 100*, DYRK1A inh -2, CDK5 inh -5 and Alpha artifact 3%.

Bioassay records: PubChem, Broad Institute
